# Data as given in ChEMBL document CHEMBL1127027, “Synthesis and structure-activity relationships of naphthalene-substituted derivatives of the allylamine antimycotic terbinafine” (1993).
# Experiments:
# Aspergillus fumigatus = assay: Tested in vitro for minimum inhibitory concentration against Aspergillus fumigatus; type: functional
# How it was run: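 Broth macrodilution in glass tubes with Sabouraud's dextrose broth (pH 6.5). Compounds were dissolved in DMSO and serially diluted in medium. Inoculum was filamentous fungus harvested by spatula from Kimmig agar cultures grown 21 days at 30 °C. Tubes were incubated 72 h at 30 °C. MIC was the lowest concentration with no macroscopically visible growth.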
# Candida albicans [1] = assay: Tested in vitro for minimum inhibitory concentration against Candida albicans 124; type: functional
# How it was run: (§1)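 Yeasts were tested by tube dilution in malt extract broth (pH 4.8), with DMSO-dissolved compounds serially diluted in the broth. Blastospores came from yeast nitrogen base cultures shaken at 37 °C for about 30 h. After 48 h at 30 °C, MIC was read as the lowest concentration without macroscopic growth.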
# Candida parapsilosis = assay: Tested in vitro for minimum inhibitory concentration against Candida parapsilosis 39; type: functional; settings: Lodderomyces parapsilosis; how it was run: as §1
# Microsporum canis = assay: Tested in vitro for minimum inhibitory concentration against Microsporum canis; type: functional
# How it was run: (§2)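 Glass-tube serial dilution in Sabouraud's dextrose broth (pH 6.5), with compounds dissolved in DMSO and diluted in medium. Mycelial inoculum was scraped from 21-day Kimmig agar cultures grown at 30 °C. Incubation was 7 days at 30 °C. MIC was the lowest concentration giving no macroscopically detectable growth.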
# Sporothrix schenckii = assay: Tested in vitro for minimum inhibitory concentration against Sporothrix schenck ii; type: functional; how it was run: as §2
# Trichophyton benhamiae = assay: Tested in vitro for minimum inhibitory concentration against Trichophyton mentagrophytes; type: functional, Arthroderma benhamiae; how it was run: as §2
# Candida albicans [2] = assay: Tested in vitro for minimum inhibitory concentration against Candida albicans 9; type: functional; how it was run: as §1
Compound,MIC (Aspergillus fumigatus) [µg/mL],MIC (Candida albicans [1]) [µg/mL],MIC (Candida parapsilosis) [µg/mL],MIC (Microsporum canis) [µg/mL],MIC (Sporothrix schenckii) [µg/mL],MIC (Trichophyton benhamiae) [µg/mL],MIC (Candida albicans [2]) [µg/mL]
Cc1cc(CN(C)C/C=C/C#CC(C)(C)C)c2ccccc2c1,3.13,50,1.56,0.02,0.2,0.01,50
Cc1ccc(CN(C)C/C=C/C#CC(C)(C)C)c2ccccc12,> 200,50,3.13,0.05,0.8,0.02,25
Cc1cccc2c(CN(C)C/C=C/C#CC(C)(C)C)cccc12,0.8,12.5,1.56,0.02,0.4,0.006,6.25
CN(C/C=C/C#CC(C)(C)C)Cc1cccc2ccccc12 [TERBINAFINE],0.8,25,0.8,0.006,0.4,0.003,6.25
CN(C/C=C/C#CC(C)(C)C)Cc1ccc(C#N)c2ccccc12,> 200,> 200,12.5,0.1,> 200,0.2,> 200
CN(C/C=C/C#CC(C)(C)C)Cc1cccc2c(C#N)cccc12,> 200,> 200,3.13,0.4,6.25,0.2,> 200
CN(C/C=C/C#CC(C)(C)C)Cc1cc(F)cc2ccccc12,0.8,6.25,0.2,0.006,0.2,0.006,0.8
CN(C/C=C/C#CC(C)(C)C)Cc1cc(C#N)cc2ccccc12,> 200,> 200,0.4,0.05,> 200,0.05,> 200
CN(C/C=C/C#CC(C)(C)C)Cc1cccc2c(Cl)csc12,0.1,0.8,0.1,0.003,0.2,0.0015,0.4
CN(C/C=C/C#CC(C)(C)C)Cc1cccc2c(F)cc(F)cc12,0.1,1.56,0.1,0.003,0.1,0.003,0.8

# Continued, values first:
MIC (Aspergillus fumigatus) [µg/mL],MIC (Candida albicans [1]) [µg/mL],MIC (Candida parapsilosis) [µg/mL],MIC (Microsporum canis) [µg/mL],MIC (Sporothrix schenckii) [µg/mL],MIC (Trichophyton benhamiae) [µg/mL],MIC (Candida albicans [2]) [µg/mL],Compound
1.56,3.13,0.8,0.01,0.1,0.006,1.56,CN(C/C=C/C#CC(C)(C)C)Cc1cccc2c(Br)cccc12
3.13,25,0.8,0.01,0.4,0.01,12.5,CN(C/C=C/C#CC(C)(C)C)Cc1ccc(F)c2ccccc12
0.1,3.13,0.2,0.006,0.2,0.006,1.56,CN(C/C=C/C#CC(C)(C)C)Cc1cccc2c(F)cccc12
1.56,50,0.8,0.05,0.4,0.01,25,Cc1ccc2cccc(CN(C)C/C=C/C#CC(C)(C)C)c2c1
0.4,12.5,0.4,0.006,0.4,0.006,3.13,CN(C/C=C/C#CC(C)(C)C)Cc1cccc2ccc(F)cc12
> 200,25,0.8,0.05,0.4,0.01,12.5,Cc1ccc2c(CN(C)C/C=C/C#CC(C)(C)C)cccc2c1
1.56,12.5,0.4,0.02,0.4,0.02,3.13,CN(C/C=C/C#CC(C)(C)C)Cc1cccc2ccc(Cl)cc12
0.1,1.56,0.2,0.006,0.4,0.003,0.8,CN(C/C=C/C#CC(C)(C)C)Cc1cccc2c(Cl)cccc12
6.25,25,1.56,0.006,0.8,0.006,6.25,CN(C/C=C/C#CC(C)(C)C)Cc1cccc2cc(F)ccc12
